Experiment [1] has as its system Aorta. Nature of the experiment: Vasodilatory activity in Wistar rat endothelium-denuded thoracic aorta assessed as reduction in phenylephrine-induced contraction. It is filed as functional, tissue-based. Summed up: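 Endothelium-denuded aortic strips equilibrated 120 min, contracted with L-phenylephrine (1 μM), then given cumulative concentrations of vasodilator. EC50 is the mean ± SEM of at least three experiments.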

For experiment [2], the system named is Aorta. Nature of the experiment: Vasodilatory activity in Wistar rat endothelium-denuded thoracic aorta assessed as reduction in phenylephrine-induced contraction in presence 1 uM sGC inhibitor ODQ. The experiment is classed as functional, tissue-based. Summed up: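 Denuded aortic strips equilibrated 120 min, with ODQ 1 μM added to the bath 5 min before L-phenylephrine (1 μM) contraction. Cumulative vasodilator concentrations then added. EC50 is the mean ± SEM of at least three experiments, in a separate series.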

The subject of experiment [3] is Plasmodium berghei. Put plainly: Antiplasmodial activity against Plasmodium berghei ANKA early trophozoite stage by parasite LDH assay. The experiment is classed as functional, organism-based.
The test system of experiment [4] is Plasmodium berghei. Put plainly: Antiplasmodial activity against Plasmodium berghei ANKA infected in C57BL/6 mouse assessed as reduction in paresitemia at 1.4 umol, ip qd for 5 days measured after 5 days by giemsa staining based microscpic analysis. The experiment is classed as functional, organism-based. Summed up: (§1)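 C57BL/6 mice infected with P. berghei ANKA and treated from day 5 of infection at 5–15% parasitemia, before neurological signs. Dosing 1.4 μmol ip once daily for 5 days; parasitemia checked every 24 h. Value given as % of pre-treatment parasitemia (set as 100%), read 24 h after the first dose or 24 h after the fifth.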

Experiment [5] deals with Plasmodium berghei. Nature of the experiment: Antimalarial activity against Plasmodium berghei ANKA infected in C57BL/6 mouse experimental cerebral model assessed as mouse survival rate at 57 mg/kg, ip qd for 5 days. The experiment is classed as functional. Summed up: (§2)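 P. berghei ANKA-infected mice left to develop clinical cerebral signs, then treated once hypothermic (rectal temperature 30–36 °C); parasitemia checked but not a treatment criterion. Read-out is survival, compared by log-rank test; 24 h survival also recorded. […] only the subgroup treated above 32 °C body temperature.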

For experiment [6], the system named is Plasmodium berghei. Put plainly: Antimalarial activity against Plasmodium berghei ANKA infected in C57BL/6 mouse experimental cerebral model assessed as mouse survival rate at 57 mg/kg, ip qd for 5 days measured after 24 hrs. It is filed as functional. Summed up:
as §2

The test system of experiment [7] is Plasmodium berghei. Put plainly: Antimalarial activity against Plasmodium berghei ANKA infected in C57BL/6 mouse experimental cerebral model with body temperature >32 deg C assessed as mouse survival rate at 57 mg/kg, ip qd for 5 days. It is filed as functional. Summed up:
as §2

Experiment [8] concerns Plasmodium berghei. Put plainly: Antiplasmodial activity against Plasmodium berghei ANKA infected in C57BL/6 mouse assessed as reduction in paresitemia at 1.4 umol, ip qd for 5 days measured after 24 hrs by giemsa staining based microscpic analysis. It is filed as functional. Summed up: as §1
Experiment [9] relates to Plasmodium berghei. Put plainly: Antimalarial activity against Plasmodium berghei ANKA infected in C57BL/6 mouse experimental cerebral model assessed as mouse survival rate at 25 mg/kg, ip qd for 5 days. It is filed as functional. Summed up:
as §2

Experiment [10] relates to Plasmodium berghei. Put plainly: Antimalarial activity against Plasmodium berghei ANKA infected in C57BL/6 mouse experimental cerebral model with body temperature >32 deg C assessed as mouse survival rate at 25 mg/kg, ip qd for 5 days. The experiment is classed as functional. Summed up:
as §2

Experiment [11] concerns Plasmodium berghei. Nature of the experiment: Antimalarial activity against Plasmodium berghei ANKA infected in C57BL/6 mouse experimental cerebral model assessed as mouse survival rate at 25 mg/kg, ip qd for 5 days measured after 24 hrs. The experiment is classed as functional. Summed up: as §2

For orientation: EC50 means the concentration giving half of the maximal effect. In general, IC50 refers to the concentration that inhibits the measured activity by half. A lower IC50 goes with greater potency.

Molecules are shown by their SMILES. The source made the active and inactive calls.

For `C[C@H]1[C@@H](OCCN(C)Cc2no[n+]([O-])c2C(N)=O)O[C@@H]2O[C@@]3(C)CC[C@H]4[C@H](C)CC[C@@H]1[C@@]24OO3`, the Activity result in the experiment with Aorta [1] is “Dose-dependent effect”; in the experiment on Plasmodium berghei [5], 51.6%; in the experiment with Plasmodium berghei [6], 77%; in the experiment on Plasmodium berghei [7], 63.6%. For the same compound, the EC50 in the experiment on Aorta [1] is 1400 nM; in the experiment with Aorta [2] it was 12000 nM. The compound also returned an IC50 in the experiment with Plasmodium berghei [3] of 16 nM. In the experiment with Plasmodium berghei [4], the result was Active. Also, in the experiment on Plasmodium berghei [8], the “inhibition (INH)” value stood at 95%.
For `C[C@H]1[C@@H](OCCN(C)Cc2no[n+]([O-])c2C#N)O[C@@H]2O[C@@]3(C)CC[C@H]4[C@H](C)CC[C@@H]1[C@@]24OO3`, the EC50 in the experiment on Aorta [1] was 23 nM; in the experiment on Aorta [2] it was 250 nM. In the experiment on Plasmodium berghei [3], this compound registered an IC50 of 18 nM. Besides, in the experiment with Plasmodium berghei [4], the outcome was Active. The “inhibition (INH)” value in the experiment on Plasmodium berghei [8] was found to be 85%.
The compound `C[C@H]1[C@H](OC(=O)CCC(=O)O)O[C@@H]2O[C@@]3(C)CC[C@H]4[C@H](C)CC[C@@H]1[C@@]24OO3` [SODIUM ARESUNATE] yielded an IC50 in the experiment with Plasmodium berghei [3] of 16 nM.
In the experiment with Plasmodium berghei [3], `CO[C@H]1O[C@@H]2O[C@@]3(C)CC[C@H]4[C@H](C)CC[C@@H]([C@H]1C)[C@@]24OO3` [ARTEMETHER] showed an IC50 of 3 nM. Also, the Activity in the experiment with Plasmodium berghei [9] worked out at 27.5%; with Plasmodium berghei [10], 33.3%; in the experiment with Plasmodium berghei [11] it was 48%.
In the case of `C[C@H]1[C@@H](OC(=O)CCC(=O)OCO/N=[N+](\[O-])N2CCCC2)O[C@@H]2O[C@@]3(C)CC[C@H]4[C@H](C)CC[C@@H]1[C@@]24OO3`, the values for the EC50 in the experiment with Aorta [1] and in the experiment with Aorta [2] were 3.6 nM and 140 nM, respectively. In the experiment on Plasmodium berghei [3], 15 nM corresponded to half-maximal inhibition (IC50). Moreover, the outcome in the experiment with Plasmodium berghei [4] was Active. Further, the “inhibition (INH)” value in the experiment with Plasmodium berghei [8] came out at 95%.
Taken in the same sequence, the figures for `C[C@H]1[C@@H](OCCN(C)Cc2no[n+]([O-])c2S(=O)(=O)c2ccccc2)O[C@@H]2O[C@@]3(C)CC[C@H]4[C@H](C)CC[C@@H]1[C@@]24OO3` were 410 nM, 30000 nM, 14 nM, “Active” and 95%.
